# ABCB1 inh = human ABCB1 inhibition, ABCG2 as counter-screen. CCRF-Adr cells, JC-1 efflux, flow cytometry. inhibition, % at 6.6 µM. actives 0.067% (n = 190,000); in the data active means inhibition above about 40%;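 further: 0% = vehicle and 100% = reference inhibitor; higher value means more JC-1 retained so stronger ABCB1 efflux block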
# MDM2 E3 inh = blocks human Mdm2 ubiquitin ligase activity. Q00987. cell-based MDM2 ubiquitination luciferase reporter, 2 h; 0 = plate control, 100 = twice control, blank-subtracted. signal enhancement, % at 5 µM. actives 0.11% (n = 210,000). AID 1230;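 active means signal enhancement of 30% or more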;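 further: luminescence tracks abundance of the self-degrading MDM2-luciferase fusion protein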
# Target sequence (Q00987 whole entry, looked up, the tested form may be a part): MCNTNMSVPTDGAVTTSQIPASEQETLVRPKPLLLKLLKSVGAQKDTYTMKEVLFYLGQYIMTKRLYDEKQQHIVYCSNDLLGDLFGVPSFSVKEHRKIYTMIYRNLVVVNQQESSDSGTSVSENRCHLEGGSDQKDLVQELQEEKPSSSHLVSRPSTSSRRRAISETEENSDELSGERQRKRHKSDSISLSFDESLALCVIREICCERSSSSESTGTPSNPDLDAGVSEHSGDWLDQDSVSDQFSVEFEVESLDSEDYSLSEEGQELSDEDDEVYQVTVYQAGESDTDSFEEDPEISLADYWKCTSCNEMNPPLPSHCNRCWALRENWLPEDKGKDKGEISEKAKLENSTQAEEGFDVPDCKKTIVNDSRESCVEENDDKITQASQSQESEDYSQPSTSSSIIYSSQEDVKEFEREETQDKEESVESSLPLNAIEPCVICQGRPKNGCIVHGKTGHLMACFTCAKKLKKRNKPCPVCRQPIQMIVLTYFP
#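 test system = mammalian cells stably expressing self-ubiquitinating, self-degrading MDM2 E3–luciferase fusion | quantity = 2000 cells/well | incubation = cell settling 4 h, compound treatment 2 h, both 37 °C | signal = luminescence with SteadyLite reagent, 15 min at room temperature | evaluation = % enhancement relative to plate controls after blank subtraction | benchmarks = plate controls and plate blanks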
# ABCG2 block = human ABCG2 inhibition, ABCB1 as counter-screen. Q9UNQ0. inhibition, % at 6.6 µM. IgMXP3 cells, JC-1 efflux, flow cytometry. actives 0.1% (n = 190,000);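 active means inhibition above 80%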;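 further: 0% = DMSO and 100% = nicardipine control wells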
#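 Assay system – ABCG2 IgMXP3 and barcoded ABCB1 CCRF-Adr cell mix · Input – 3 million cells/mL in well · Reagent – JC-1 fluorescent substrate · Compound – single test compound dose, 6.6 µM final · Timing – 10 min exposure at 25 °C with rotation, no wash · Detection – flow cytometry of retained JC-1 fluorescence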
# Rad51 HR inh = Rad51 (human) homologous recombination inhibition; actives 0.085% (n = 200,000); hRad51 DNA strand exchange, fluorescence dequenching; inhibition, % at 10 µM; AID 1385; Q06609;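 active means inhibition above 40% at the single screening dose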;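 further: 0% = DMSO control wells and 100% = blanks with heterologous ssDNA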
#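 Test system: preformed human Rad51 ssDNA filaments; also added: Donor/quencher-labelled 47-bp dsDNA substrate; doses: 10 µM final, single point; times: 37 °C 15-min filament assembly, 30-min compound preincubation, 15-min exchange; detection: FRET fluorescence dequenching, excitation 485 nm, emission 520 nm; read-out basis: Fluorescence-based percent inhibition, control- and blank-normalised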
# Arbovirus inh = arbovirus infection inhibition; AID 1251; actives 0.37% (n = 200,000); inhibition, % at 10 µM; arbovirus infection cell-based antiviral screen; in the data active means inhibition above about 30%
# Starred values were filed as active, the others as inactive; x = not tested or not shown; ! = repeats disagree. Compounds with a hit are over-represented: about 0.62% of the library has one in this group of screens.
SMILES,ABCB1 inh,MDM2 E3 inh,ABCG2 block,Rad51 HR inh,Arbovirus inh
CCOC(=O)Cn1nc(C)c(NC(=O)COc2ccccc2[N+](=O)[O-])c1C,0.0,-11.0,0.0,5.9,6.9
CCCCN(CCCC)CC(O)COc1ccccc1Br (configuration not stated),6.6,-13.9,40.5,0.4,39.3*
Nc1[nH]nc2nc(NCc3ccccc3)c3c(c12)CCN(Cc1ccccc1)C3,0.5,19.3,1.6,x,48.8*
Cc1nc2c(c3c1[nH]c1ccccc13)C(O)CC(C)(C)C2 (configuration not stated),-0.1,-33.4,0.7,5.1,53.8*
Cc1cc(C=C2C(=O)c3ccccc3C2=O)c(C)n1-c1ccccc1,0.6,-79.8,2.9,0.2,3.0
CCN(CC)S(=O)(=O)c1ccc2oc(C(=O)NC(C)C)c(C)c2c1,8.7,4.7,93.7*,-6.0,-8.1
CC(C)(C)c1ccc(COn2ccnc2)cc1,-0.5,-4.0,-1.3,3.2,1.4
Cc1cc(C)n(-c2nc3c(c(=O)[nH]c(=O)n3C)n2Cc2ccccc2)n1,0.6,-19.1,1.8,2.0,-0.6
Cc1ccc(OCCSCc2nnc(NC(=O)Nc3cccc(Cl)c3)s2)cc1,-0.4,-5.3,-3.0,x,38.0*
Cc1ccc2nc(NC(=O)C3CCN(S(=O)(=O)c4cnc[nH]4)CC3)sc2c1,0.1,-5.2,0.9,x,30.9*
CC(=O)Nc1ccnc(-c2cccnc2)n1,0.6,-11.8,7.0,0.7,13.3
O=C(CSc1ncn(-c2ccccc2)n1)c1cccs1,0.5,-16.8,1.4,68.0*,9.0
CC(C)C(=O)Nc1nnc(SCC(=O)N2c3ccccc3CC2C)s1 (configuration not stated),0.4,1.1,3.5,-3.5,39.3*
Cc1cc(C(=O)CSc2nnc(Nc3ccccc3)s2)c(C)n1CC1CCCO1 (configuration not stated),0.7,30.8*,2.0,9.0,14.4
COc1ccc2nc(NC(=O)C3=NN(c4ccccc4)C(=O)CC3)sc2c1,0.1,-4.1,-0.1,-4.7,47.6*
N#Cc1ccc(C(=O)Nc2ccc([N+](=O)[O-])cc2)c(F)c1,0.3,7.0,2.6,0.8,-10.5
Cn1ccc(C(=O)Oc2ccc(C(=O)Nc3ccc(F)cc3F)cc2)n1,0.7,-9.3,1.8,1.3,4.9
Cc1cc(-c2nnc3n2N=C(c2ccc(F)cc2)CS3)n[nH]1,x,-10.6,x,18.3,x
O=C(O)CCCN1C(=O)/C(=C\c2ccc(-c3nc4ccccc4s3)o2)SC1=S,x,-13.5,x,-40.9,x
CC(C)(Oc1ccc(Cl)cc1)C(=O)NC1=NN(c2ccccc2)C(=O)C1,-0.4,-2.2,-4.1,-1.7,35.2*
O=c1cnn([C@@H]2O[C@H](CO)[C@@H](O)[C@H]2O)c(=O)[nH]1,0.7,x,2.2,-12.6,78.3*
COCCN(CCOC)S(=O)(=O)c1ccc(C(=O)Nc2c(C)n(C)n(-c3ccccc3)c2=O)cc1,x,-29.9,x,7.8,x
CCOc1ccc(S(=O)(=O)N2CCN(c3ccccc3OC)CC2)c2cccnc12,0.7,-14.1,0.4,-9.0,34.5*
O=C(NCCc1ccccc1)C1CCN(C2CCN(Cc3ccc(CO)o3)CC2)CC1,0.5,37.8*,1.7,0.2,7.5
CC(C)Oc1ccc(-c2nn(-c3ccccc3)cc2/C=c2\sc3ncnn3c2=O)cc1,-0.5,-15.4,-0.5,x,33.8*
SMILES,ABCB1 inh,MDM2 E3 inh,ABCG2 block,Rad51 HR inh,Arbovirus inh
COC(=O)c1ccc(C(C(=O)NC2CCCCC2)N(C(=O)Cc2cccs2)C2CC2)cc1 (configuration not stated),2.0,-10.4,4.1,2.6,6.3
COc1ccc(NC(=O)c2cc(-c3cccnc3)nc3c(C)c(C)ccc23)c(OC)c1,1.1,7.4,2.6,-6.6,-5.9
CCCc1ccc(OC(=O)c2ccc(O)cc2Cl)cc1,0.4,-32.5,3.4,-8.7,16.1
O=S(=O)(NCc1cn2ccccc2n1)c1ccccc1F,x,-1.1,x,x,x
COc1cc(OC)cc(C(=O)N[C@H](C(=O)Nc2nc(-c3ccc(OC)c(OC)c3)cs2)C(C)C)c1,x,x,x,4.9,x
C/C=C/c1ccc(OCCCCOc2ccccc2C(C)=O)c(OC)c1,0.8,-12.4,10.0,14.3,35.7*
CSc1nc(-c2ccc(Cl)cc2Cl)[nH]c(=O)c1C#N,0.4,-10.1,3.2,x,42.1*
Cc1ccc(C2CC(=O)c3cnn(-c4nc(C)cc(C)n4)c3C2)cc1 (configuration not stated),1.4,8.8,8.5,x,35.6*
O=C(Nc1nc2c(s1)CCCC2)c1ccc(Br)s1,0.4,-36.8,2.0,2.6,37.7*
CCOc1ccc2cc(C3CC(c4ccco4)=NN3S(C)(=O)=O)c(=O)[nH]c2c1 (configuration not stated),x,-1.0,x,-11.0,x
Cc1cc2[nH]c3ccccc3c2c(C)n1,0.0,3.5,0.0,-3.0,-8.6
Cc1ccc(S(=O)(=O)N2CCN(c3ccnc4cc(Cl)ccc34)CC2)cc1C,7.5,-4.7,4.6,11.4,30.3*
COCCNC(=O)C(c1ccncc1)N(Cc1ccccc1)C(=O)Cn1nnc2ccccc21 (configuration not stated),-0.6,-6.1,-3.7,12.9,3.4
COC(=O)c1sc(-c2ccccc2)cc1NC(=O)C1CC1,-0.1,-3.1,2.0,35.8,-2.6
Cc1ccccc1N=C1NC(=O)/C(=C/c2cccn2-c2cccc(C(=O)O)c2)S1,0.1,-0.7,0.2,-7.1,75.7*
Cc1csc(SC(C)c2nc3scc(-c4ccccc4)c3c(=O)[nH]2)n1 (configuration not stated),x,x,x,40.1*,x
COc1ccc(-c2csc(NC(=O)Cc3cccc4ccccc34)c2C(=O)O)cc1,-0.4,-3.8,0.3,2.1,46.6*
CCCCn1c(SCC(=O)N2CCN(c3ccccc3)CC2)nc2ccsc2c1=O,3.7,-12.2,11.3,8.4,34.4*
CC(=O)N(c1ccc(C)cc1)c1nc(C)cc(C)c1C#N,x,11.2,x,-20.2,x
Cc1nccn1CC(=O)N/N=C/c1cccc(O)c1,-0.3,-8.6,-0.7,-1.1,7.9
CCSC1=NCCN1C(=O)c1ccc(S(=O)(=O)N(C)C)cc1,0.3,-3.4,-0.1,41.1*,-0.9
O=C(c1ccc(N2CCN(CCO)CC2)nc1)N1CCOCC1,-0.1,5.3,1.0,-14.1,5.4
COc1ccc(-c2cc(C(F)(F)F)nc(SCC(=O)NCc3cnn(C)c3C)n2)cc1OC,0.7,34.8*,15.1,12.0,1.9
CS(=O)(=O)N1CCCC(C(=O)Nc2ccc3c(c2)OCCO3)C1 (configuration not stated),0.1,1.8,0.2,-4.9,-2.9
O=C(O)/C=C/c1ccc(S(=O)(=O)NCc2cccnc2)cc1,x,x,x,3.2,x
Cc1nc(CSc2ccc(Cl)cc2)cc(NCc2ccccc2)n1,0.4,-11.0,2.5,4.3,-12.0
